Article PMC9729583 (Antiviral Research, 2022)
Like-named read-outs stand apart in the source and are kept apart here.

Assays:
mNG-SARS-CoV-2 [1] = test: microbe, parasite or virus in culture; type: cell-based; conditions: for % Inhibition: 50 µM; for inhibition at 50 µM: Severe acute respiratory syndrome coronavirus 2, Calu-3
mNG-SARS-CoV-2 [2] = test: microbe, parasite or virus in culture; type: cell-based
Calu-3 cells = test: PrestoBlue cytotoxicity assay; type: cell-based, human; conditions: Calu-3, 48 h incubation
How it was run: (§1)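 Calu-3 cells were grown per ATCC recommendations and seeded in 96-well plates. After 24 h, medium was replaced with serially diluted test compound for 48 h. Cells were then incubated 2 h with 5% PrestoBlue and fluorescence read at ex 555/em 585 nm. Viability was expressed as % of vehicle-treated cells. At least three independent experiments were run.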

SARS-CoV-2 Omicron BA.1 = test: dose-response against SARS-CoV-2 Omicron BA.1 in Calu-3 cells; type: cell-based
wild-type SARS-CoV-2 [3] = conditions: cited from earlier work
mNG-SARS-CoV-2 [4] = test: microbe, parasite or virus in culture; type: cell-based; remark: listed apart in the source
wild-type SARS-CoV-2 [5] = conditions: Huh-7.5 cells ref Dittmar et al., 2021; cited from earlier work
[6] = PrestoBlue cytotoxicity assay; type: cell-based, human; conditions: human, Calu-3 cells
How it was run: as §1

3CLpro = 3CLpro (Severe acute respiratory syndrome coronavirus 2, UniProt P0DTD1); test: 3CLpro enzymatic assay; type: biochemical, SARS-CoV-2; conditions: data not shown
[7] = Severe acute respiratory syndrome coronavirus 2, Calu-3, read-out: BA.1 (EC50) Nuc, Calu-3, nucleocapsid staining
[8] = Severe acute respiratory syndrome coronavirus 2, Calu-3, read-out: BA.1 (EC50) dsRNA, Calu-3, dsRNA staining
[9] = Severe acute respiratory syndrome coronavirus 2, Calu-3

Compound	% Inhibition (mNG-SARS-CoV-2 [1])	EC50 (mNG-SARS-CoV-2 [2])	CC50 (Calu-3 cells)	other results
2-butylchrysin	95%	18 µM	> 100 µM	
CC(C)=CCc1cc([C@@H]2CC(=O)c3c(O)cc(O)c(CC=C(C)C)c3O2)cc(CC=C(C)C)c1O [5-hydroxysophoranone]	100%	20.2 µM	> 100 µM	
COc1cc([C@H]2OC[C@]3(O)[C@@H](c4ccc(O)c(OC)c4)OC[C@H]23)ccc1O [8-hydroxypinoresinol]	82%	24.4 µM	> 100 µM	
N[C@H](CNc1nc(-c2ccncc2)nc2sc3c(c12)CCCC3)Cc1ccccc1 [CRT0066854]				EC50 (SARS-CoV-2 Omicron BA.1; read-out: BA.1 (EC50) Nuc, Calu-3, nucleocapsid staining): 0.3 µM; EC50 (SARS-CoV-2 Omicron BA.1; read-out: BA.1 (EC50) dsRNA, Calu-3, dsRNA staining): 0.1 µM
CC(C)C[C@H](NC(=O)OCc1ccccc1)C(=O)N[C@@H](CC1CCNC1=O)C(O)S(=O)(=O)O (stereo partly drawn) [GC376]		0.475 µM		EC50 (wild-type SARS-CoV-2 [3]; Vero E6 cells ref Dampalla et al., 2021): 0.23 µM; EC50 (wild-type SARS-CoV-2 [3]; Vero E6 cells ref Fu et al., 2020): 0.7 µM
Cn1c2ccccc2c2c3c(c4c5ccccc5n(CCC#N)c4c21)CNC3=O [Gö6976]				effect on SARS-CoV-2 BA.1 infection (SARS-CoV-2 Omicron BA.1): dramatic increase in susceptibility of cells to SARS-CoV-2 BA.1
COc1ccc2c(c1)c(C1=C(c3c[nH]c4ccccc34)C(=O)NC1=O)cn2CCCN(C)C [Gö6983]				effect on SARS-CoV-2 BA.1 infection (SARS-CoV-2 Omicron BA.1): dramatic increase in susceptibility of cells to SARS-CoV-2 BA.1
C/C=C(/C)C(=O)O[C@H]1C(C)=C[C@]23C(=O)[C@@H](C=C(CO)[C@@H](O)[C@]12O)[C@H]1[C@@H](C[C@H]3C)C1(C)C [PEP 005]				EC50 (SARS-CoV-2 Omicron BA.1; [7]): 0.7 µM; EC50 (SARS-CoV-2 Omicron BA.1; [8]): 1.5 µM
CCC(CC)COC(=O)[C@H](C)N[P@](=O)(OC[C@H]1O[C@@](C#N)(c2ccc3c(N)ncnn23)[C@H](O)[C@@H]1O)Oc1ccccc1 [RDV, remdesivir]				EC50 (mNG-SARS-CoV-2 [4]; Severe acute respiratory syndrome coronavirus 2, Huh-7.5.1, read-out: EC50 (mNG)): 0.0036 µM; EC50 (mNG-SARS-CoV-2 [4]; Severe acute respiratory syndrome coronavirus 2, Huh-7.5.1, read-out: EC50 (nucleocapsid staining)): 0.0076 µM; EC50 (wild-type SARS-CoV-2 [5]): 0.002 µM
CC1(C)C=Cc2c(cc3occ(-c4ccc(O)cc4)c(=O)c3c2O)O1 [alpinumisoflavone]				inhibition at 50 µM (mNG-SARS-CoV-2 [1]): 100%; CC50 at 48 h [6]: > 100 µM
C[C@@H]1CC[C@@]2(OC1)O[C@H]1C[C@H]3[C@@H]4CC[C@@H]5CC(=O)CC[C@]5(C)[C@H]4CC(=O)[C@]3(C)[C@@]1(O)[C@@H]2C [asparacemosone B]	83%	4.04 µM	> 100 µM	
CCC/C=C/C=C/C(=O)O[C@H]1/C(=C/C(=O)OC)C[C@H]2C[C@H]([C@@H](C)O)OC(=O)C[C@H](O)C[C@@H]3C[C@H](OC(C)=O)C(C)(C)[C@](O)(C[C@@H]4C/C(=C/C(=O)OC)C[C@H](/C=C/C(C)(C)[C@]1(O)O2)O4)O3 [bryostatin, bryostatin-1]				EC50 (SARS-CoV-2 Omicron BA.1; [7]): 0.222 µM; EC50 (SARS-CoV-2 Omicron BA.1; [8]): 0.523 µM
CC(=O)O[C@H]1CC[C@]2(C)[C@H]3CC[C@]4(C)Oc5cc(C)oc(=O)c5C[C@H]4[C@]3(C)CC[C@H]2C1(C)C [chevalone B]	95%	4.47 µM	> 100 µM	
CC(=O)O[C@H]1CC[C@]2(C)[C@H]3CC[C@]4(C)Oc5oc(C)cc(=O)c5C[C@H]4[C@]3(C)CC[C@H]2C1(C)C [chevalone C]	100%	4.14 µM	93 µM	
O=c1cc(-c2ccccc2)oc2cc(O)cc(O)c12 [chrysin]				inhibition at 50 µM (mNG-SARS-CoV-2 [1]): 99%; EC50 (mNG-SARS-CoV-2 [2]; [9]): 18.8 µM; CC50 at 48 h [6]: > 100 µM
CC(C)=CCC[C@](C)(O)[C@H]1CC[C@]2(C)[C@@H]1CC[C@@H]1[C@@]3(C)CCC(=O)C(C)(C)[C@@H]3CC[C@]12C [dipterocarpol]		3.05 µM		inhibition at 50 µM (mNG-SARS-CoV-2 [1]): 99%; CC50 at 48 h [6]: > 100 µM

Compound	% Inhibition (mNG-SARS-CoV-2 [1])	EC50 (mNG-SARS-CoV-2 [2])	CC50 (Calu-3 cells)	other results
CC(C)=CCc1cc(-c2coc3c(CC=C(C)C)c(O)ccc3c2=O)ccc1O [erysubin F]				inhibition at 50 µM (mNG-SARS-CoV-2 [1]): 100%; EC50 (mNG-SARS-CoV-2 [2]; [9]): 45.6 µM; CC50 at 48 h [6]: > 100 µM
C=CC(C)(C)c1[nH]c2ccccc2c1-c1c(O)c(OC)c2c(c1OC)O[C@H]1Nc3ccccc3[C@@]21O [giluterrin]		5.44 µM	72 µM	
CC1(O)O[C@@H](n2c3ccccc3c3c4c(c5c6ccccc6[nH]c5c32)CNC4=O)C[C@@H](N)[C@H]1O (stereo partly drawn) [holyrine B]				activity against 3CLpro (3CLpro): neither holyrine A nor B presented activity against 3CLpro
C=C1C[C@@]23CC[C@H]4[C@@](C)(CCC[C@@]4(C)C(=O)O)[C@@H]2CC[C@@H]1C3 [kaur-16-en-18-oic acid]	100%	15.1 µM	> 100 µM	
CC(C)=CCC/C(C)=C/Cc1c(O)cc2oc3c(O)cccc3c(=O)c2c1O [mangostinone]		27.9 µM		inhibition at 50 µM (mNG-SARS-CoV-2 [1]): 92%; CC50 at 48 h [6]: > 100 µM
Cc1cc(O)c(C=O)c2c1C(=O)Oc1c(cc3c(c1C)C(=O)CC(C)(C)O3)O2 [mollicellin B]		6.79 µM		inhibition at 50 µM (mNG-SARS-CoV-2 [1]): 100%; CC50 at 48 h [6]: > 100 µM
COc1c2ccoc2c(OCC=C(C)C)c2oc(=O)ccc12 [phellopterin]		6.35 µM		inhibition at 50 µM (mNG-SARS-CoV-2 [1]): 96%; CC50 at 48 h [6]: 93 µM
CC(=O)O[C@@]12C[C@@H](C)[C@@]3(O)[C@@H](C=C(CO)C[C@]4(O)C(=O)C(C)=C[C@@H]34)[C@@H]1C2(C)C [prostratin]				EC50 (SARS-CoV-2 Omicron BA.1; [7]): 11.6 µM; EC50 (SARS-CoV-2 Omicron BA.1; [8]): 5 µM
C=C1C[C@H]2[C@@](C)(C(=O)C(O)=C3C(C)(C)C(=O)CC[C@@]32C)[C@@H]2C(=O)O[C@@](C)(C(=O)OC)C(=O)[C@@]12C [terretonin A]		7.31 µM		inhibition at 50 µM (mNG-SARS-CoV-2 [1]): 82%; CC50 at 48 h [6]: > 100 µM
COc1cc(-c2cc3c(c(=O)o2)C[C@]2(O)[C@@]4(C)C(=O)C=CC(C)(C)[C@]4(O)CC[C@@]2(C)O3)cc(OC)c1OC [territrem B]		6.64 µM		inhibition at 50 µM (mNG-SARS-CoV-2 [1]): 100%; CC50 at 48 h [6]: > 100 µM
acetyl hyrtiosal	97%	1.97 µM	> 100 µM	
artahongkongene B	81%	22 µM	> 100 µM	
asparacemosone A	95%	20.7 µM	> 100 µM	
crotonolide F	97%	8.21 µM	> 100 µM	
knecorticosanone G	100%	3.5 µM	> 100 µM	
piperbonin A	100%	3.61 µM	> 100 µM	
